From ChEMBL document CHEMBL3259754, “Purine derivatives as potent Bruton's tyrosine kinase (BTK) inhibitors for autoimmune diseases” (Bioorg Med Chem Lett, 2014) come the findings set out here.

pIC50: −log10 of the molar value. A value given as a limit tells only on which side of the number the result lay.

Series [1] deals with Tyrosine-protein kinase BTK (Homo sapiens, UniProt Q06187). The experiment in a line: Inhibition of full length human wild type his-tagged BTK expressed in Sf9 cells using biotinylated peptide as substrate after 1 hr by Fluorescence assay.
Tyrosine-protein kinase BTK, sequence (Q06187 whole entry): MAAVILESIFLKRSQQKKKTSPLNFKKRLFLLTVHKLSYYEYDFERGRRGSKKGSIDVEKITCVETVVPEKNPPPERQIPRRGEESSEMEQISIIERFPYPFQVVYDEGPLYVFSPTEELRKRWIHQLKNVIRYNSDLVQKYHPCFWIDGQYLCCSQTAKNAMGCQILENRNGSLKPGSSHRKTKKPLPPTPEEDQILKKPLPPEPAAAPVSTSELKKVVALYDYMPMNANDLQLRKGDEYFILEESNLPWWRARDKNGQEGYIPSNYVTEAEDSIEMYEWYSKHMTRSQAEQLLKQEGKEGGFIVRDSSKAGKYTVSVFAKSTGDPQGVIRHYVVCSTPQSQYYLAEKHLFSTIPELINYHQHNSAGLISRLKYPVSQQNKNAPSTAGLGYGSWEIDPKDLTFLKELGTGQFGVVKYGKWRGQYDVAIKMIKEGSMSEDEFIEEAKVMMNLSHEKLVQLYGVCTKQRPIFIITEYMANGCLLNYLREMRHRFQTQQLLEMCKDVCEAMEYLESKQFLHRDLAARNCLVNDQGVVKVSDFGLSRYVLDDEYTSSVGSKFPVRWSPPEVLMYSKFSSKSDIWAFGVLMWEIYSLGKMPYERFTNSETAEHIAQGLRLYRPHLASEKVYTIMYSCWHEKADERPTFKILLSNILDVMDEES
Series [2] in a line: Apparent permeability from basolateral to apical side of human Caco2 cells. In kind it is ADME, cell-based. Conditions: Caco-2. In general terms: Caco-2 cells form a polarised layer with tight junctions and transporters.
The test system of the next series is Liver. Put plainly: Stability in mouse liver microsomes assessed as compound remaining. In kind it is ADME. (Microsomes from liver hold many membrane-bound enzymes, among them those of drug oxidation.)
Series [3] in a line: Apparent permeability from apical to basolateral side of human Caco2 cells. Format: ADME, cell-based. The conditions noted are these: Caco-2.
Series [4] can be described thus: Aqueous solubility of the compound at pH 6. Format: physicochemical.
Series [5] in a line: AUC (total) in CD1 mouse at 30 mg/kg, ip. Also on record: dose 30 mg/kg, route intraperitoneal. Conditions: plasma. In kind it is ADME, organism-based. An outline of the steps:
(§1)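 Mouse PK: single 30 mg/kg dose given IP as a Methocel suspension. Cmax, total AUC and t1/2 were taken from plasma exposure after dosing.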

Series [6] can be described thus: Permeability of the compound by PAMPA. The conditions noted are these: read-out: permeability. In kind it is physicochemical. (In general: The PAMPA barrier holds no transporters, so it reflects passive diffusion.)
Series [7] is described as follows: Aqueous solubility of the compound at pH 1. Format: physicochemical.
Series [8] relates to Liver microsome. Put plainly: Stability in human liver microsomes assessed as compound remaining. In kind it is ADME.
A short description of series [9]: Half life in CD1 mouse at 30 mg/kg, ip. In kind it is ADME, organism-based. On the set-up: dose 30 mg/kg, route intraperitoneal. The conditions noted are these: in vivo. An outline of the steps: as §1
For series [10], the system named is Liver microsome. The experiment in a line: Stability in rat liver microsomes assessed as compound remaining. In kind it is ADME.
A short description of series [11]: Cmax in CD1 mouse at 30 mg/kg, ip. On the set-up: dose 30 mg/kg, route intraperitoneal. The conditions noted are these: in vivo. Format: ADME, organism-based. An outline of the steps:
as §1

Series [12] can be described thus: Selectivity ratio of IC50 for JAK2 (unknown origin) to IC50 for full length human wild type his-tagged BTK expressed in Sf9 cells.
A short description of series [13]: Selectivity ratio of IC50 for ITK (unknown origin) to IC50 for full length human wild type his-tagged BTK expressed in Sf9 cells.
Series [14] can be described thus: Selectivity ratio of IC50 for Flt3 (unknown origin) to IC50 for full length human wild type his-tagged BTK expressed in Sf9 cells.

Compound `Cn1cnc2c(Nc3ccc(C(=O)N4CCOCC4)cc3)nc(-c3cccc(NC(=O)c4ccc(C(C)(C)C)cc4)c3)cc21` gave a pIC50 in series [1] of 6.82.
In series [1], `CC(C)(C)c1ccc(C(=O)Nc2cccc(-c3nccc(Nc4ccc(C(=O)N5CCOCC5)cc4)n3)c2)cc1` had a pIC50 below 4.30.
In turn, `CC(C)(C)c1ccc(C(=O)Nc2cccc(-c3nc(Nc4ccc(C(=O)N5CCOCC5)cc4)c4cccn4n3)c2)cc1` had a pIC50 in series [1] below 4.30.
Turning to `Cc1c(NC(=O)c2ccc(C(C)(C)C)cc2)cccc1-c1nc(Nc2ccc(C(=O)N3CCOCC3)cc2)c2nc[nH]c2n1`, the Papp B→A in series [2] is below 1.5 ×10⁻⁶ cm/s. Further, the Stability was 68% with Liver, 14% in the series with Liver microsome [8] and 36% in the series on Liver microsome [10]. Also, the Papp A→B in [3] was below 1.5 ×10⁻⁶ cm/s. In addition, the solubility in series [4] and in series [7] was below 1 µg/mL each time. Moreover, the AUC in [5] is 32.5 µM·h. Moreover, the Papp in series [6] worked out at 40.3 ×10⁻⁶ cm/s. In series [9], this compound gave a half-life of 4.3 h. For the same compound, in [11], the peak level (Cmax) was 3.8 µM.
Turning to `Cc1c(NC(=O)c2ccc(C(C)(C)C)cc2)cccc1-c1nc(Nc2ccc(C(=O)N3CCOCC3)cc2)c2ncn(CCCc3ccccc3)c2n1`, the pIC50 in series [1] is below 4.30. For the same compound, the Ratio IC50 was 1 in [12], 1 in series [13] and 0.1 in series [14].

The term pIC50 denotes the IC50 on a negative log10 scale, so that one unit is a factor of ten. As usually defined, the Papp B→A is how fast a substance crosses the layer from the basolateral side. A word on the Papp A→B: it is how fast a substance crosses the layer from the apical side. As a reminder, the solubility is the concentration that dissolves in the medium under given conditions. In general, AUC refers to the area under the concentration-time curve, a measure of exposure. Lower therefore signals less exposure. A word on the half-life: it is the time in which the quantity being followed falls by half. Read a low half-life as fast loss. A word on the Cmax: it is the maximum level reached in the sampled fluid or tissue.
